Data on eleven molecules can be found in ChEMBL document CHEMBL1123677, “Structure-activity studies of 5-[[4-(4,5-dihydro-2-oxazolyl) phenoxy]alkyl]-3-methylisoxazoles: inhibitors of picornavirus uncoating” (J Med Chem, 1987).

≈ marks a conversion by molar mass, not a printed value. Calls of active or inactive are those of the source. The calls are words filed in the database; no cut-off is given here.

A short description of data set [1]: Partition coefficient (logP). It counts as physicochemical. Particulars: octanol/water.
In another data set the test system is rhinovirus A15. The experiment in a line: Tested for antirhinoviral activity against the rhinovirus serotype 15. It counts as functional. Particulars: Rhinovirus A. The method in brief:
(§1)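 Selected compounds were tested across a 15-serotype rhinovirus panel: the five secondary serotypes plus 10 more. An MIC was recorded for each serotype. MIC80, the concentration inhibiting 80% of serotypes tested, was also derived from this panel.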

The next data set relates to rhinovirus A41. The experiment in a line: Tested for antirhinoviral activity against the rhinovirus serotype 41. It counts as functional. The note with it: Rhinovirus A. The method in brief: as §1
Another data set deals with rhinovirus B14. The experiment in a line: Tested for antirhinoviral activity against the rhinovirus serotype 14. The class given is functional, human rhinovirus type 14. Particulars: Rhinovirus B. The method in brief:
as §1

A further data set relates to rhinovirus A50. The experiment in a line: Tested for antirhinoviral activity against the rhinovirus serotype 50. The class given is functional. The note with it: Rhinovirus A. The method in brief: as §1
The next data set concerns rhinovirus B86. The experiment in a line: Tested for antirhinoviral activity against the rhinovirus serotype 86. It counts as functional. The note with it: Rhinovirus B. The method in brief: as §1
In a further data set the test system is rhinovirus A67. The experiment in a line: Tested for antirhinoviral activity against the rhinovirus serotype 67. The class given is functional. The note with it: Rhinovirus A. The method in brief:
as §1

The test system of data set [2] is rhinovirus A2. The experiment in a line: Tested for antirhinoviral activity against the rhinovirus serotype 2. The class given is functional, human rhinovirus type 2. Particulars: Rhinovirus A. The method in brief: as §1
Data set [3] deals with rhinovirus A2. The experiment in a line: Antirhinovirus activity was assessed and the maximum testable concentration that causes no apparent effects on the cell monolayers was determined against HRV-2 virus in vitro. The class given is functional, human rhinovirus type 2.
For another data set, the system named is rhinovirus A1B. The experiment in a line: Tested for antirhinoviral activity against the rhinovirus serotype 1B. The note with it: Rhinovirus A. The class given is functional, human rhinovirus type 1b. The method in brief: as §1
In the next data set the test system is Human rhinovirus 1A. As to the kind of experiment: Tested for antirhinoviral activity against the rhinovirus serotype 1A. The class given is functional. The method in brief:
as §1

Another data set has as its system rhinovirus B6. The experiment in a line: Tested for antirhinoviral activity against the rhinovirus serotype 6. It counts as functional. Particulars: Rhinovirus B. The method in brief: as §1
For data set [4], the system named is rhinovirus A2. As to the kind of experiment: Antiviral activity determined by ability to inhibit the HRV-2( human rhinovirus type -2) virus by plaque reduction assay in vitro. It counts as functional. Particulars: Rhinovirus A. The method in brief: (§2)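 Plaque reduction assay against human rhinovirus type 2 (HRV-2), following an earlier reported method. The value is the MIC, the minimum inhibitory concentration.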
(In general: Plaques are areas of infected cells; plaque reduction assays count them against a control.)

A further data set concerns rhinovirus A30. As to the kind of experiment: Tested for antirhinoviral activity against the rhinovirus serotype 30. The class given is functional. Particulars: Rhinovirus A. The method in brief:
as §1

In another data set the test system is Human rhinovirus sp. The experiment in a line: Mean of MIC's was determined for the five types of virus like HRV-2, HRV-1A,HRV-22,HRV-41 and HRV-50. It counts as functional. The method in brief:
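MIC measured by plaque reduction against HRV-2 first. The value is the mean of the MICs across these five serotypes.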

Data set [5] deals with human rhinovirus (15-serotype panel). As to the kind of experiment: Antirhinovirus activity was determined by the ability to inhibit the growth of 80% of a panel of 15 human rhinovirus serotypes.
In a further data set the test system is rhinovirus A25. The experiment in a line: Tested for antirhinoviral activity against the rhinovirus serotype 25. The class given is functional. The note with it: Rhinovirus A. The method in brief:
as §1

The subject of the next data set is rhinovirus A21. The experiment in a line: Tested for antirhinoviral activity against the rhinovirus serotype 21. The class given is functional. The note with it: Rhinovirus A. The method in brief: as §1
Another data set relates to rhinovirus A22. The experiment in a line: Tested for antirhinoviral activity against the rhinovirus serotype 22. It counts as functional. The note with it: Rhinovirus A. The method in brief: as §1
For the next data set, the system named is rhinovirus A89. As to the kind of experiment: Tested for antirhinoviral activity against the rhinovirus serotype 89. It counts as functional, human rhinovirus type 89. The note with it: Rhinovirus A. The method in brief: as §1
Data set [6] concerns rhinovirus A2. As to the kind of experiment: Antirhinovirus activity was determined by the ability to inhibit the HRV-2( human rhinovirus type -2) virus by plaque reduction assay in vitro; IA is inactive. It counts as functional, organism-based. The method in brief:
as §2

With `C=Cc1cc(C2=NCCO2)ccc1OCCCCCc1cc(C)no1`, in data set [1], the logP amounted to 4.65. Besides, the MIC stood at 0.7 µM (≈ 0.238 µg/mL) in the data set on rhinovirus A15; 1.3 µM (≈ 0.443 µg/mL) in the data set with rhinovirus A41; 1.7 µM (≈ 0.579 µg/mL) with rhinovirus B14; 1.2 µM (≈ 0.409 µg/mL) in the data set on rhinovirus A50; 1.6 µM (≈ 0.545 µg/mL) in the data set on rhinovirus B86; 0.4 µM (≈ 0.136 µg/mL) against rhinovirus A67. The MIC came out at 0.2 µM (≈ 0.0681 µg/mL) with rhinovirus A2 [2]; 0.3 µM (≈ 0.102 µg/mL) in the data set on rhinovirus A1B; 1.2 µM (≈ 0.409 µg/mL) in the data set with Human rhinovirus 1A; 2.4 µM (≈ 0.817 µg/mL) in the data set with rhinovirus B6; 0.2 µM (≈ 0.0681 µg/mL) with rhinovirus A2 [4]; 0.1 µM (≈ 0.034 µg/mL) against rhinovirus A30. The MIC came to 0.8 µM (≈ 0.272 µg/mL) in the data set with Human rhinovirus sp.; 1.7 µM (≈ 0.579 µg/mL) with rhinovirus A25; 0.09 µM (≈ 0.0306 µg/mL) in the data set with rhinovirus A21; 0.5 µM (≈ 0.17 µg/mL) against rhinovirus A22; 0.1 µM (≈ 0.034 µg/mL) in the data set on rhinovirus A89. Moreover, the MTL with rhinovirus A2 [3] was 18 µM. Besides, in data set [5], the MIC80 turned out to be 1.6 µM (≈ 0.545 µg/mL).

With `Cc1cc(CCCCOc2ccc(C3=NCCO3)cc2Cl)on1`, the MTL in the data set on rhinovirus A2 [3] came out at 9.3 µM. The MIC was found to be 0.2 µM (≈ 0.067 µg/mL) with rhinovirus A2 [4] and 1 µM (≈ 0.335 µg/mL) with Human rhinovirus sp.. In addition, in data set [5], the MIC80 worked out at 3.6 µM (≈ 1.21 µg/mL).

For `Cc1cc(CCCCCCCOc2ccc(C3=NCCO3)cc2)on1` [DISOXARIL], the MTL in the data set on rhinovirus A2 [3] amounted to 18 µM. Besides, the MIC with rhinovirus A2 [4] was 3.5 µM (≈ 1.2 µg/mL); in the data set with Human rhinovirus sp., above 18 µM.

For the molecule `Cc1cc(CCCCCOc2ccc(C3=NCCO3)cc2C(=O)O)on1`, the MIC result with rhinovirus A2 [6] is “inactive”.

Turning to `Cc1cc(CCCCCOc2ccc(C3=NCCO3)c(C)c2)on1`, in the data set on rhinovirus A2 [3], the MTL turned out to be 19 µM. In addition, the results for the MIC against rhinovirus A2 [4] and with Human rhinovirus sp. were 0.41 µM (≈ 0.135 µg/mL) and above 18 µM, respectively. In data set [5], this molecule showed an MIC80 of 15 µM (≈ 4.93 µg/mL).

`C=CCc1cc(C2=NCCO2)ccc1OCCCCCc1cc(C)no1`: the logP in data set [1] was determined as 4.93. In addition, the MIC against rhinovirus A15 came out at 1.6 µM (≈ 0.567 µg/mL); in the data set on rhinovirus A41, 3.4 µM (≈ 1.21 µg/mL); in the data set with rhinovirus B14 it was 3.4 µM (≈ 1.21 µg/mL); with rhinovirus A50, 0.4 µM (≈ 0.142 µg/mL); in the data set with rhinovirus B86, 2.1 µM (≈ 0.744 µg/mL); in the data set with rhinovirus A67, 1.1 µM (≈ 0.39 µg/mL). For the same molecule, the MIC was 0.08 µM (≈ 0.0284 µg/mL) in the data set with rhinovirus A2 [2]; 0.1 µM (≈ 0.0354 µg/mL) in the data set with rhinovirus A1B; 1.4 µM (≈ 0.496 µg/mL) in the data set on Human rhinovirus 1A; 1.7 µM (≈ 0.603 µg/mL) in the data set on rhinovirus B6; 0.08 µM (≈ 0.0284 µg/mL) in the data set on rhinovirus A2 [4]; 0.8 µM (≈ 0.284 µg/mL) in the data set on rhinovirus A30. The MIC is 1.1 µM (≈ 0.39 µg/mL) in the data set on Human rhinovirus sp.; 3.4 µM (≈ 1.21 µg/mL) in the data set on rhinovirus A25; 0.4 µM (≈ 0.142 µg/mL) with rhinovirus A21; 0.5 µM (≈ 0.177 µg/mL) against rhinovirus A22; 0.6 µM (≈ 0.213 µg/mL) against rhinovirus A89. In the data set with rhinovirus A2 [3], the MTL turned out to be 8.8 µM. The MIC80 in data set [5] was found to be 2.1 µM (≈ 0.744 µg/mL).

With `Cc1cc(CCCCCOc2ccc(C3=NCCO3)cc2C(C)(C)C)on1`, the MTL with rhinovirus A2 [3] was determined as 8.4 µM. Besides, the MIC entry in the data set with rhinovirus A2 [6] is “inactive”.

In the case of `Cc1cc(CCCCCOc2ccc(C3=NCCO3)c(Cl)c2)on1`, in the data set with rhinovirus A2 [3], the MTL came to 25 µM. Further, the MIC in the data set with rhinovirus A2 [4] was found to be 0.4 µM (≈ 0.14 µg/mL); in the data set on Human rhinovirus sp., 6.5 µM (≈ 2.27 µg/mL). Further, the MIC80 in [5] is 7 µM (≈ 2.44 µg/mL).

As to `CC(=O)c1cc(C2=NCCO2)ccc1OCCCCCc1cc(C)no1`, the logP in data set [1] was 3.28. For the same molecule, the MIC in the data set with rhinovirus A15 turned out to be 0.4 µM (≈ 0.143 µg/mL); in the data set with rhinovirus A41, 2.9 µM (≈ 1.03 µg/mL); in the data set on rhinovirus B14, 7.3 µM (≈ 2.6 µg/mL); in the data set with rhinovirus A50 it was 0.2 µM (≈ 0.0713 µg/mL); in the data set on rhinovirus B86 it was 6.5 µM (≈ 2.32 µg/mL); against rhinovirus A67 it was 0.6 µM (≈ 0.214 µg/mL). For the same molecule, the MIC in the data set on rhinovirus A2 [2] was 0.1 µM (≈ 0.0356 µg/mL); against rhinovirus A1B, 0.3 µM (≈ 0.107 µg/mL); in the data set on Human rhinovirus 1A, 2.2 µM (≈ 0.784 µg/mL); with rhinovirus B6, 5.1 µM (≈ 1.82 µg/mL); against rhinovirus A2 [4] it was 0.1 µM (≈ 0.0356 µg/mL); against rhinovirus A30, 0.3 µM (≈ 0.107 µg/mL). Also, the MIC with Human rhinovirus sp. was 1.1 µM (≈ 0.392 µg/mL); in the data set on rhinovirus A25, 2.2 µM (≈ 0.784 µg/mL); in the data set on rhinovirus A21 it was 5.3 µM (≈ 1.89 µg/mL); in the data set on rhinovirus A22, 0.1 µM (≈ 0.0356 µg/mL); in the data set with rhinovirus A89, 2 µM (≈ 0.713 µg/mL). For the same molecule, the MTL with rhinovirus A2 [3] came out at 6.5 µM. Also, the MIC80 in [5] came out at 5.1 µM (≈ 1.82 µg/mL).

As for `Cc1cc(CCCCCOc2ccc(C3=NCCO3)cc2C=O)on1`, the MTL in the data set on rhinovirus A2 [3] was 2.3 µM. For the same molecule, the MIC was 1.4 µM (≈ 0.479 µg/mL) against rhinovirus A2 [4] and above 2.3 µM with Human rhinovirus sp..

For `Cc1cc(CCCCCOc2ccc(C3=NCCO3)cc2C(F)F)on1`, the lipophilicity (logP) in data set [1] was 4.59. The MIC against rhinovirus A15 came out at 0.2 µM (≈ 0.0729 µg/mL); against rhinovirus A41, 2 µM (≈ 0.729 µg/mL); against rhinovirus B14 it was 2 µM (≈ 0.729 µg/mL); with rhinovirus A50, 2 µM (≈ 0.729 µg/mL); in the data set with rhinovirus B86, 1.7 µM (≈ 0.619 µg/mL); with rhinovirus A67, 0.2 µM (≈ 0.0729 µg/mL). For the same molecule, the MIC in the data set with rhinovirus A2 [2] was 0.05 µM (≈ 0.0182 µg/mL); against rhinovirus A1B, 0.08 µM (≈ 0.0292 µg/mL); against Human rhinovirus 1A it was 0.8 µM (≈ 0.292 µg/mL); in the data set with rhinovirus B6 it was 0.3 µM (≈ 0.109 µg/mL); in the data set on rhinovirus A2 [4], 0.06 µM (≈ 0.0219 µg/mL); in the data set with rhinovirus A30, 0.09 µM (≈ 0.0328 µg/mL). Besides, the MIC against Human rhinovirus sp. came to 1 µM (≈ 0.364 µg/mL); with rhinovirus A25 it was 0.9 µM (≈ 0.328 µg/mL); against rhinovirus A21, 0.05 µM (≈ 0.0182 µg/mL); in the data set on rhinovirus A22 it was 0.05 µM (≈ 0.0182 µg/mL); against rhinovirus A89 it was 0.02 µM (≈ 0.00729 µg/mL). The MTL in the data set with rhinovirus A2 [3] was 17 µM. In data set [5], this molecule registered an MIC80 of 2 µM (≈ 0.729 µg/mL).

A word on the logP: it is a log measure of how a compound divides between an organic and an aqueous phase. A low value points to lower lipophilicity.
